Experiment [1] is described as follows: Cytotoxicity against human HuH7 cells after 72 hrs by WST1 assay. It is filed as functional, cell-based. Conditions: Huh-7, 72 h. An outline of the steps:
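1 × 10^4 cells/well seeded, cultured overnight, then exposed to compound 72 h; vehicle control 0.1% EtOH. WST-1 reagent (0.5 mM WST-1, 0.02 mM 1-methoxy-5-methylphenazinium methylsulfate) added, 60 min at 37 °C. Viability = treated/control absorbance × 100%.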
On the technique in general: Tetrazolium dyes change colour on reduction, which living cells bring about.

Experiment [2] is described as follows: Cytotoxicity against human EJ1 cells after 72 hrs by WST1 assay. It is filed as functional, cell-based. The note with it: EJ1, 72 h. An outline of the steps: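 1 × 10^4 cells/well seeded, cultured overnight, then exposed to compound 72 h; vehicle control 0.1% EtOH. WST-1 reagent (0.5 mM WST-1, 0.02 mM 1-methoxy-5-methylphenazinium methylsulfate) added, 60 min at 37 °C. Absorbance 438 nm (reference 620 nm). Viability = treated/control absorbance × 100%.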

The target of experiment [3] is T1, Tyrosine-protein phosphatase non-receptor type 1 (Homo sapiens, UniProt P18031).
T1 sequence (P18031 whole entry): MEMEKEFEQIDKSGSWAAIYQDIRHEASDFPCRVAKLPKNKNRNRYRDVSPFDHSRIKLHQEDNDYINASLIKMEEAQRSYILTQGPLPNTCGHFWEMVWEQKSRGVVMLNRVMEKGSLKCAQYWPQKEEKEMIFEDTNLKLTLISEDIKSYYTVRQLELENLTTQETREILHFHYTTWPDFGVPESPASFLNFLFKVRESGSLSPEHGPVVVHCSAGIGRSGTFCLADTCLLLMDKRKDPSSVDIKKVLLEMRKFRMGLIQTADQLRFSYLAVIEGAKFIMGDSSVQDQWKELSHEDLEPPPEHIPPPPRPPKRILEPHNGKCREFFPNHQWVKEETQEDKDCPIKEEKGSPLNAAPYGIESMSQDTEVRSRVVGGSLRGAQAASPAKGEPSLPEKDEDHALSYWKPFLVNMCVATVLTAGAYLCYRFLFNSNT
As to the kind of experiment: Inhibition of human recombinant PTP1B using pNPP as substrate assessed as rate of hydrolysis incubated for 10 mins prior to substrate addition measured after 30 mins by microplate reader analysis.

The test system of experiment [4] is Mycolicibacterium smegmatis. Put plainly: Antimycobacterial activity against Mycobacterium smegmatis NBRC 3207 assessed as inhibition zone at 10 ug/disc after 2 days incubation by paper disc method. It is filed as functional. The note with it: for zone of inhibition at 10 µg/disc: NBRC 3207, 48 h, read-out: IZ. An outline of the steps:
(§1)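 Disc diffusion: strain grown in Middlebrook 7H9 broth (0.05% polysorbate 80, 0.5% glycerol, 10% OADC) 2 days at 37 °C, adjusted to 1.0 × 10^6 CFU/mL, spread on same medium with 1.5% agar. Sample in CH3OH dried onto 6 mm filter disc, placed on plate, 2 days at 37 °C. Controls: streptomycin sulfate 5 μg/disc, CH3OH.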

In experiment [5] the test system is Mycolicibacterium smegmatis. As to the kind of experiment: Antimycobacterial activity against Mycobacterium smegmatis NBRC 3207 assessed as inhibition zone at 20 ug/disc after 2 days incubation by paper disc method. It is filed as functional. Conditions: NBRC 3207, 48 h, read-out: IZ. An outline of the steps:
as §1

The values below come from ChEMBL document CHEMBL3585317, “Structures and Biological Evaluations of Agelasines Isolated from the Okinawan Marine Sponge Agelas nakamurai” (J Nat Prod, 2015).

pIC50: −log10 of the molar value. Structures can show the parent of a compound that is named as a salt. Active and inactive are the calls of the source. No cut-off for these calls is given here.

`CC1=CC(=O)C[C@H](C)[C@@]1(C)CC/C(C)=C/CC/C(C)=C/C[n+]1cn(C)c2ncnc(N)c21`: the pIC50 – broadly, the IC50 on a negative log10 scale, so that one unit is a factor of ten – in experiment [1] was under 4.30; in experiment [2], under 4.30; in experiment [3], under 4.64.

Consider `C/C(=C\Cn1c[n+](C)c2ncnc(N)c21)CC[C@]1(C)[C@@H](C)CC[C@@]2(C)C(COC(=O)c3cc(Br)c[nH]3)=CCC[C@@H]12`, for which the pIC50 was 4.59 in experiment [1], 4.74 in experiment [2] and 4.82 in experiment [3]. Moreover, in experiment [4], the zone of inhibition at 10 µg/disc turned out to be 10 mm. The zone of inhibition at 20 µg/disc in experiment [5] is 12 mm.

For `C=C1CC[C@@H]2C(C)(C)CCC[C@@]2(C)[C@@H]1CC/C(C)=C/Cn1c[n+](C)c2ncnc(N)c21` [AGELASINE D], the pIC50 was 4.44 in experiment [1], 4.72 in experiment [2] and under 4.62 in experiment [3]. Further, the zone of inhibition at 10 µg/disc in experiment [4] stood at 14 mm. The zone of inhibition at 20 µg/disc in experiment [5] was found to be 18 mm.

For `C/C(=C\Cn1c[n+](C)c2ncnc(N)c21)CC[C@]1(C)[C@@H](C)CC[C@@]2(C)C(COC(=O)c3ccc[nH]3)=CCC[C@@H]12` [AGELINE B], the negative-log IC50 (pIC50) in experiment [1] was under 4.30; in experiment [2], under 4.30; in experiment [3] it was under 4.72. Moreover, the zone of inhibition at 10 µg/disc in experiment [4] worked out at 9 mm. Further, the zone of inhibition at 20 µg/disc in experiment [5] is 12 mm.

Take `CC1=CCC[C@H]2[C@](C)(CC/C(C)=C/Cn3c[n+](C)c4ncnc(N)c43)[C@@H](C)CC[C@@]12C` [AGELASINE A]: the pIC50 in experiment [1] is under 4.30; in experiment [2], 4.38; in experiment [3] it was under 4.62. The zone of inhibition at 10 µg/disc in experiment [4] was determined as 12 mm. Further, the zone of inhibition at 20 µg/disc in experiment [5] came out at 14 mm.

Turning to `CC1=CC(=O)C[C@@H]2[C@@](C)(CC/C(C)=C/C[n+]3cn(C)c4ncnc(N)c43)[C@H](C)CC[C@@]12C`, the pIC50 in experiment [1] was under 4.30; in experiment [2], under 4.30; in experiment [3] it was under 4.64.

As to `C=C1CCCC(C)(C)[C@H]1CC/C(C)=C/CC/C(C)=C/C[n+]1cn(C)c2ncnc(N)c21`, the pIC50 in experiment [1] is under 4.30; in experiment [2], under 4.30; in experiment [3] it was under 4.62. Further, the zone of inhibition at 10 µg/disc in experiment [4] was found to be 10 mm. The zone of inhibition at 20 µg/disc in experiment [5] was found to be 14 mm.

For the compound `CC1=CCC[C@H](C)[C@@]1(C)CCC(C)(O)CCC/C(C)=C/C[n+]1cn(C)c2ncnc(N)c21` (stereo partly specified), the pIC50 in experiment [1] was under 4.30; in experiment [2], under 4.30; in experiment [3], under 4.64. The zone of inhibition at 20 µg/disc in experiment [5] was 10 mm.

Consider `CC1=CC(=O)C[C@H]2[C@](C)(CC/C(C)=C/C[n+]3cn(C)c4ncnc(N)c43)[C@@H](C)CC[C@@]12C`, for which the pIC50 in experiment [1] was under 4.30; in experiment [2], under 4.30; in experiment [3], under 4.64. Besides, the “growth inhibition (GI)” value in experiment [4] was “inactive”.

Take `COc1cccc2c1C(=O)c1c(O)c3c(c(O)c1C2=O)C[C@@](O)(C(=O)CO)C[C@@H]3O[C@H]1C[C@H](N)[C@H](O)[C@H](C)O1` [DOXORUBICIN]: the pIC50 in experiment [2] is 7.64.

Regarding `CC1=CCC[C@@H]2[C@@](C)(CC/C(C)=C/Cn3c[n+](C)c4ncnc(N)c43)[C@H](C)CC[C@@]12C` [AGELASINE B], the negative logarithm of the IC50 (pIC50) in experiment [1] was 4.66; in experiment [2], 4.72; in experiment [3], under 4.62. Also, in experiment [4], the zone of inhibition at 10 µg/disc was found to be 12 mm. Further, the zone of inhibition at 20 µg/disc in experiment [5] was determined as 15 mm.

Turning to `CC1=CCC[C@H](C)[C@@]1(C)CC/C(C)=C/CC/C(C)=C/Cn1c[n+](C)c2ncnc(N)c21` [AGELINE A], the pIC50 was 4.62 in experiment [1], 4.80 in experiment [2] and under 4.62 in experiment [3]. Also, the zone of inhibition at 10 µg/disc in experiment [4] worked out at 14 mm. Also, in experiment [5], the zone of inhibition at 20 µg/disc is 20 mm.

As for `CN[C@@H]1[C@H](O[C@H]2[C@H](O[C@H]3[C@H](O)[C@@H](O)[C@H](N=C(N)N)[C@@H](O)[C@@H]3N=C(N)N)O[C@@H](C)[C@]2(O)C=O)O[C@@H](CO)[C@H](O)[C@H]1O` [STREPTOMYCIN SULFATE], the zone of inhibition at 10 µg/disc in experiment [4] was found to be 30 mm.
